Square brackets hold non-standard residues; d marks the D form. Ends that are not written are not given here.
Assays:
[1] = biological target: MC1 receptor (B16/F1 melanoma cells) (Mus musculus, UniProt Q01727); details: read-out: MC1 receptor binding affinity; cited from earlier work
B16/F1 melanoma cells = experiment: Clonogenic cytotoxicity; assay type: cell-based, murine; details: 0.1 μM peptide, 3 h incubation at 37 °C, colonies over 6 days
Method in brief: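 B16/F1 cells seeded at 200 cells/well and held overnight at 37 °C. After a wash with RPMI 1640, cells were exposed for 3 h at 37 °C to 0.1 μM test peptide in medium; controls received medium only. After two PBS washes, colonies grew for 6 days with medium changed every other day. Cells were fixed in methanol:glacial acetic acid (3:1) and hematoxylin-stained; colonies >50 cells scored as survivors. Survival normalized to untreated (100%); unpaired Student's t-test.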

MC1 receptor (B16/F1 melanoma cells), sequence (Q01727 whole entry): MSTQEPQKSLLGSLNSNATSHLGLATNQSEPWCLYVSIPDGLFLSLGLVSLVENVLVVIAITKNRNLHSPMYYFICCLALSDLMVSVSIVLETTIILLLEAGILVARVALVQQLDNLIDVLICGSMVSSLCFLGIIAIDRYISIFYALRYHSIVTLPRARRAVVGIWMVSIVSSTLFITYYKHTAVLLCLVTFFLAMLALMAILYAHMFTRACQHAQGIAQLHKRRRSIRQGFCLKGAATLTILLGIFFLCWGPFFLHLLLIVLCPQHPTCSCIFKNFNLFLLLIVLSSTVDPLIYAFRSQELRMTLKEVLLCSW

Substance	IC50 [1]	decrease in clonogenic survival compared to untreated group (B16/F1 melanoma cells)
[Cys^3,4,10, D-Phe^7, Arg^11]α-MSH3-13 (CCEH[dF]RWCRPV; not fully specified (C-terminus); ends and bridges not checked) [(Arg^11)CCMSH]	1.7 nM	–
[Cys^3,4,10, D-Phe^7, Arg^11]α-MSH3-13 [(Arg^11)CCMSH]	–	11%

From PMC3621710 (Bioconjugate chemistry, 2009)
